The source made the active and inactive calls. The calls are words filed in the database; no cut-off is given here. Where a SMILES comes first, the peptide text is derived from it.
Columns and labels:
Mu-type opioid receptor [1] = molecular target: T1, Mu-type opioid receptor (Homo sapiens, UniProt P35372); experiment: Agonist activity at human recombinant MOR expressed in CHO cells by calcium mobilization assay; type: functional, cell-based
[2] = molecular target: Delta-type opioid receptor (Homo sapiens) (UniProt P41143); experiment: Agonist activity at human recombinant DOR expressed in CHO cells at 1 uM by calcium mobilization assay; type: functional, cell-based
Chain of Delta-type opioid receptor (Homo sapiens) (P41143 whole entry): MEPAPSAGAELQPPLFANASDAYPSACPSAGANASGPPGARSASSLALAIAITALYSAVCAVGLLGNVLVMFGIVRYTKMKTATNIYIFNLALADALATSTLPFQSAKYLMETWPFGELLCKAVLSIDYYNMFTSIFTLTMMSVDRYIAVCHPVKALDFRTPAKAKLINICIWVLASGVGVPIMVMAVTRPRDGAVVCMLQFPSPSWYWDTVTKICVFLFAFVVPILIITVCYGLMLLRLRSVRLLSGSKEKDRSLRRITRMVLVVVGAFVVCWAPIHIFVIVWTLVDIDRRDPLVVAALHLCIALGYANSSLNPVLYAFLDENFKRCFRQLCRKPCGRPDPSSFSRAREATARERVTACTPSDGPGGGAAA

[3] = molecular target: Delta-type opioid receptor (Rattus norvegicus, UniProt P33533); experiment: Displacement of [3H][Ile5,6]deltorphin-2 from DOR in Wistar rat brain homogenate by scintillation counting analysis; type: tissue-based
Chain of Delta-type opioid receptor (P33533 whole entry): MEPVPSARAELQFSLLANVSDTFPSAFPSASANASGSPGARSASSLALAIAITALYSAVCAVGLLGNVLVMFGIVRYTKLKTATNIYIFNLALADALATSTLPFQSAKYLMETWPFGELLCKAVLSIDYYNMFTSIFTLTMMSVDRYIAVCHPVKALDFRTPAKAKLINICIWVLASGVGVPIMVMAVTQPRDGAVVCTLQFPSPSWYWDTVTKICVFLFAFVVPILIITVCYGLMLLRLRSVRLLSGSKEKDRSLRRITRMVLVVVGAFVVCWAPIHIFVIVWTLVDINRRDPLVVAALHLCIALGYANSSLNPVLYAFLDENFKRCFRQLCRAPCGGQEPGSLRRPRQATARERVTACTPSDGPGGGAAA
In short: (§1)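 Competitive radioligand displacement in brain homogenates from adult male Wistar rats: [3H]DAMGO for MOR, [3H][Ile5,6]deltorphin-2 for DOR. IC50 read from logarithmic dose–displacement curves and converted to Ki. Three independent experiments, each in duplicate.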

[4] = molecular target: Kappa-type opioid receptor (Cavia porcellus, UniProt P41144); experiment: Displacement of [3H]nor-BNI from KOR in Dunkin Hartley guinea pig brain homogenate by scintillation counting analysis; type: tissue-based
Chain of Kappa-type opioid receptor (Cavia porcellus, UniProt P41144) (P41144 whole entry): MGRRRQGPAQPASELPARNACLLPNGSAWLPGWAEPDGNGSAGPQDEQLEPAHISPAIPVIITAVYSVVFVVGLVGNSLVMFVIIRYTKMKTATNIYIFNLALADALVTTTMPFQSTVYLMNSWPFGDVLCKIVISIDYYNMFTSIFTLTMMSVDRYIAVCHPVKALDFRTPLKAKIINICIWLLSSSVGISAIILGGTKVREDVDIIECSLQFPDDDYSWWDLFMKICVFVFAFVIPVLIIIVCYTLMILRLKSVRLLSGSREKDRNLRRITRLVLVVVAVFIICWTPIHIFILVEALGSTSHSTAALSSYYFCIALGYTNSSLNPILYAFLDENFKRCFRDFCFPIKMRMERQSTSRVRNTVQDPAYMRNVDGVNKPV
In short: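 KOR affinity measured by competitive displacement of [3H]nor-BNI in guinea pig brain membranes. IC50 taken from logarithmic dose–displacement curves and converted to Ki. Three independent experiments run in duplicate.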

Mu-type opioid receptor [5] = molecular target: Mu-type opioid receptor (Rattus norvegicus, UniProt P33535); experiment: Displacement of [3H]DAMGO from MOR in Wistar rat brain homogenate by scintillation counting analysis; type: tissue-based; in short: as §1
Chain of Mu-type opioid receptor (Rattus norvegicus, UniProt P33535) (P33535 whole entry): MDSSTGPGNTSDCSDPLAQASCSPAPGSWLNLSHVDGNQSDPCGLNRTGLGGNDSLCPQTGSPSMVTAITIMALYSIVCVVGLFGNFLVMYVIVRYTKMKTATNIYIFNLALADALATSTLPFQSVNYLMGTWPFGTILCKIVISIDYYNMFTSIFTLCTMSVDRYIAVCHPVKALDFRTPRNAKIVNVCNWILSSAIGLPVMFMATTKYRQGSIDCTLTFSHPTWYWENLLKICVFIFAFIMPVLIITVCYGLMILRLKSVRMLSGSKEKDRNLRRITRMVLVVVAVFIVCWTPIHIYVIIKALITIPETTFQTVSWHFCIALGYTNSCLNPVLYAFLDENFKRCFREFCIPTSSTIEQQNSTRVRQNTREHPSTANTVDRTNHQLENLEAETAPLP

[6] = Retention time of compound by RP-HPLC analysis; type: physicochemical
In short: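 Solvent A was 0.1% TFA in water and B was 80% acetonitrile with 0.1% TFA. Linear gradient of 0–100% B over 50 min at 1 ml/min.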

[7] = molecular target: T2, Kappa-type opioid receptor (Homo sapiens, UniProt P41145); experiment: Agonist activity at human recombinant KOR expressed in CHO cells at 1 uM by calcium mobilization assay; type: functional, cell-based
T2 sequence (P41145 whole entry): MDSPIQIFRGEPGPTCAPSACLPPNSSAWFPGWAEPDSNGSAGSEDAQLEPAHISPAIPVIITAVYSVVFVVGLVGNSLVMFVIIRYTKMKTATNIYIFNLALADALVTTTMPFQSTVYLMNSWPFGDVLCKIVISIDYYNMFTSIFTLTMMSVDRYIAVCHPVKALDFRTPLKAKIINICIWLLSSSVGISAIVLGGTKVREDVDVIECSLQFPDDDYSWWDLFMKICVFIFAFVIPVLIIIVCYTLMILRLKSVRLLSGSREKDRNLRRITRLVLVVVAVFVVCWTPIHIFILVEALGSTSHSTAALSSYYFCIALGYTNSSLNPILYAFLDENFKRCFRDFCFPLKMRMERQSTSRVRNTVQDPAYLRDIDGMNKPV

[8] = molecular target: T2, Kappa-type opioid receptor; experiment: Intrinsic activity at human recombinant KOR expressed in CHO cells at 1 uM by calcium mobilization assay relative to dynorphin A; type: functional, cell-based
[9] = molecular target: T2, Kappa-type opioid receptor; experiment: Agonist activity at human recombinant KOR expressed in CHO cells by calcium mobilization assay; type: functional, cell-based
In short: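 CHO cells stably co-expressing human recombinant KOR and the C-terminally modified chimeric G protein Gαqi5. Calcium mobilization read-out. Concentration–response curves fitted with a sigmoidal equation that includes baseline, Emax and Hill coefficient. Potency reported as pEC50, the negative log molar concentration giving 50% of the maximal effect. Efficacy reported as intrinsic activity, the ligand Emax relative to the standard agonist Emax.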

Mu-type opioid receptor [10] = molecular target: T1, Mu-type opioid receptor; experiment: Agonist activity at human recombinant MOR expressed in CHO cells at 1 uM by calcium mobilization assay; type: functional, cell-based

T1 sequence (P35372 whole entry): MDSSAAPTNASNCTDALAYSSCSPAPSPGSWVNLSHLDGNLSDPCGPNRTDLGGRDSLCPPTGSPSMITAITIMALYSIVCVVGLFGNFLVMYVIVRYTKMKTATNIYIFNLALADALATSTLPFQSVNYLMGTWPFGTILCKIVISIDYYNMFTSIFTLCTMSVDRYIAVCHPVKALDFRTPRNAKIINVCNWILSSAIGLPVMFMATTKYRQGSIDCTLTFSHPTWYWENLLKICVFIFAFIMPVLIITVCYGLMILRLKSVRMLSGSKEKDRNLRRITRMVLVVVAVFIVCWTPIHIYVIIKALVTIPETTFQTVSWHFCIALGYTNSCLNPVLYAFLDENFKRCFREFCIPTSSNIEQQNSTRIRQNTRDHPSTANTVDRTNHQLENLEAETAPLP

With `NC(=O)[C@H]1CC(F)(F)CN1C(=O)[C@H](Cc1ccccc1)NC(=O)[C@@H]1CCCN1C(=O)[C@@H](N)Cc1ccc(O)cc1` the EC50 (Mu-type opioid receptor [1]) was 20.4 nM, the Activity [2] was “inactive” and the Ki [3] was greater than 1000 nM. The Ki [4] was greater than 1000 nM, the Ki (Mu-type opioid receptor [5]) was 13.3 nM and the Retention_time [6] was 14.22 min.

In the case of `CC1(C)SSC(C)(C)[C@@H](NC(=O)[C@@H](N)Cc2ccc(O)cc2)C(=O)NCC(=O)N[C@@H](Cc2ccccc2)C(=O)N[C@H]1C(=O)O`, the Activity [7] is reported as “inactive”.

For `NC(=O)[C@H]1CC(F)(F)CN1C(=O)[C@H](Cc1ccccc1)NC(=O)[C@@H]1CC(F)(F)CN1C(=O)[C@@H](N)Cc1ccc(O)cc1`, the EC50 (Mu-type opioid receptor [1]) was 4.68 nM, the Activity [2] was “inactive” and the Ki [3] was greater than 1000 nM. It also gave a Ki [4] of 386 nM, an Intrinsic activity [8] of 0.84 and a Ki (Mu-type opioid receptor [5]) of 0.37 nM. The EC50 [9] was 813 nM and the Retention_time [6] was 14.99 min.

With `C[C@H](NC(=O)[C@@H](N)Cc1ccc(O)cc1)C(=O)N[C@@H](Cc1ccccc1)C(=O)NCC(=O)N[C@@H](Cc1ccc(O)cc1)C(=O)N1CCC[C@H]1C(=O)N[C@@H](CO)C(N)=O` the Activity [7] was “inactive”.

In the case of `NC(=O)[C@@H]1CC(F)(F)CN1C(=O)[C@H](Cc1ccccc1)NC(=O)[C@@H]1CC(F)(F)CN1C(=O)[C@@H](N)Cc1ccc(O)cc1`, the Activity [7] is reported as “inactive”, the EC50 (Mu-type opioid receptor [1]) is reported as 398 nM and the Activity [2] is reported as “inactive”. The Ki [3] was greater than 1000 nM, the Ki [4] was greater than 1000 nM and the Ki (Mu-type opioid receptor [5]) was 106 nM. It also gave a Retention_time [6] of 14.56 min.

With `NC(=O)[C@@H]1CCCN1C(=O)[C@H](Cc1ccccc1)NC(=O)[C@@H]1CCCN1C(=O)[C@@H](N)Cc1ccc(O)cc1` [MORPHICEPTIN] (H-YPFP-NH2) the Activity [7] was “inactive”, the EC50 (Mu-type opioid receptor [1]) was 741 nM and the Activity [2] was “inactive”. The Ki [3] was greater than 1000 nM, the Ki [4] was greater than 1000 nM and the Ki (Mu-type opioid receptor [5]) was 36.4 nM.

In the case of `NC(=O)[C@@H]1CCCN1C(=O)[C@H](Cc1ccccc1)NC(=O)[C@H]1CC(F)(F)CN1C(=O)[C@@H](N)Cc1ccc(O)cc1`, the Activity [7] is reported as “inactive”, the Activity [2] is reported as “inactive” and the Ki [3] is reported as greater than 1000 nM. The Ki [4] was greater than 1000 nM, the Activity (Mu-type opioid receptor [10]) was “inactive” and the Ki (Mu-type opioid receptor [5]) was greater than 1000 nM. For the same compound, the Retention_time [6] was 14.1 min.
